# The list is not random: actives were taken first. Their share in the collection is about 1.1%.
# G6PDH CS: counter-screen for G6PDH assay hits: L. mesenteroides G6PDH inhibition. Purified L. mesenteroides G6PDH, diaphorase/resazurin coupled fluorescence, 45 min. AID 1020. inhibition, % at 5 µM. hit rate 0.12% among 200,000; in the data active means inhibition above about 50%
# Diaph act CS: activates diaphorase or chemically reduces, flagging diaphorase assay artifacts. Diaphorase/resazurin coupled assay, resorufin fluorescence, 16 min; hits give high values; 1 = vehicle wells, 0 = NADH-free wells. activation factor at 20 µM. hit rate 0.005% among 190,000. AID 1229;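 active means diaphorase activity raised at least twofold by the compound at 20 µM; inactive means activation factor below 2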
#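 Material: bacterial diaphorase enzyme (C. kluyveri); amount: enzyme 0.07 U/mL final; reagent: NADH substrate 0.114 mM plus resazurin dye 0.1 mM, final; doses: single compound dose of 20 µM, 1% DMSO final; timing: 16 min enzyme reaction, ambient temperature; measured by: fluorescence of resorufin, 544 nm excitation, 590 nm emission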
# Diaphorase inh: diaphorase inhibition or chemical oxidation counter-screen. diaphorase resazurin-to-resorufin fluorescence, NADH, 16 min; bacterial (C. kluyveri) enzyme, not human. inhibition, % at 20 µM. hit rate 0.69% among 190,000;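 active means primary screen inhibition at 20 µM above a set limit, cut at about 50% in these data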;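 further: plate controls were DMSO with full reaction for no effect and wells lacking NADH for full effect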
#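 Assay system – diaphorase enzyme from Clostridium kluyveri · Amount – diaphorase 0.14 U/mL (working solution) · Times – reaction incubation of 16 min at room temperature · Controls – No-NADH positive control and DMSO neutral control · Signal – resorufin fluorescence 544/590 nm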
# PMI act: increases human mannose-6-phosphate isomerase activity. purified human PMI, coupled resazurin fluorescence, 20 min; hits give high values; 1 = vehicle control, 0 substrate-free wells. activation factor at 20 µM. hit rate 0.005% among 190,000. AID 1214;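 active means activation factor of 2 or more at 20 µM, relative to plate controls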
# Target sequence (P34949 whole entry, looked up): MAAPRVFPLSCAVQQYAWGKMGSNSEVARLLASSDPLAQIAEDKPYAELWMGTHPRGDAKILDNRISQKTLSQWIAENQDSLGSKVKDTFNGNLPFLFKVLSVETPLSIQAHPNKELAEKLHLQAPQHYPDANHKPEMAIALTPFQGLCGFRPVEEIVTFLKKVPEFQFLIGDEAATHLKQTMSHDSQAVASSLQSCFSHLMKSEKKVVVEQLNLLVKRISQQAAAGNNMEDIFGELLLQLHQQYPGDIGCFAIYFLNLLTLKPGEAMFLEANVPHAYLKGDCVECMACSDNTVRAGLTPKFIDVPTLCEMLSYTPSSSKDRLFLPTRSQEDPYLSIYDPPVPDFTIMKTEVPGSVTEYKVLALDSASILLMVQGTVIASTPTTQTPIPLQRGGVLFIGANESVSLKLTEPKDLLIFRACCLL
# PMI act satM6P: increases human PMI activity with near-saturating mannose 6-phosphate; coupled PMI enzyme assay, resazurin fluorescence, 20 min; hits give high values; 1 = untreated enzyme, 0 = substrate-free blank; activation factor at 20 µM; hit rate 0.34% among 190,000; AID 1216;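 active means activation factor of 2 or more at 20 µM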
#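 test system = human PMI in coupled enzyme assay | medium = HEPES-buffered pH 7.4 with magnesium and detergent | also added = 1.0 mM mannose-6-phosphate substrate with 0.22 mM NADP+ | compound = 20 µM single dose | times = 20 min incubation at room temperature | measured by = resorufin fluorescence (Ex 544/Em 590 nm) from resazurin via diaphorase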
# * = called active by the depositor.
SMILES,G6PDH CS,Diaph act CS,Diaphorase inh,PMI act,PMI act satM6P
Cc1ccc(NC(=S)N(Cc2ccc(Br)cc2)Cc2ccc(C(=O)O)cc2)cc1C,2.9,0.8,17.8,0.9,0.9
Cc1ccc(C)c(N=Nc2nc3ccccc3n2C)c1,4.5,1,4.0,1.3,2.2*
CCN(CCO)c1ncnc2c1sc1nc(C(C)C)c3c(c12)CC(C)(C)OC3,6.8,0.4,63.0*,1.1,1.1
CCOC(=O)C1CCN(Cc2ccccc2C(F)(F)F)CC1,16.2,0.8,15.2,1,1.1
COc1cc(/C=N/NC(=O)COc2ccccc2C)ccc1OC(=O)c1cccs1,3.1,0.8,21.6,0.9,0.9
O=C(CCN1C(=O)C2CCCCC2C1=O)Nc1ccc(F)c(F)c1F (centres undefined),18.3,1,0.8,1,0.9
CCOC(=O)C1(C(F)(F)F)N=C(c2cccnc2)OC(N2CCCCC2)=N1 (centres undefined),3.8,0.9,5.6,1.1,1.1
Oc1c(CN2CCOCC2)cc(-c2ccccc2)cc1CN1CCOCC1,4.9,0.9,7.5,1,1
COc1ccc(-c2noc(CSc3nc(-c4ccccc4)cc(=O)[nH]3)n2)cc1OC,14.2,0.3,66.7*,0.7,0.8
Nc1ccc(N2CCCCC2)cc1N1CCCCC1,6.1,0.4,57.2*,0.4,0.5
O=C(O)c1cc(-c2ccc(O)cc2)on1,15.0,0.3,74.9*,0.9,0.9
O=C1/C(=C/c2ccc(O)c(O)c2)SC(=S)N1Nc1ccccc1,4.2,0.4,56.1*,0.5,0.8
O=Cc1ccc(-c2ccccc2C(=O)O)o1,9.1,0.9,14.7,1,1
Cc1cccc(NCc2ccc(O)c3ncccc23)c1C,49.6,0.2,80.3*,0.4,0.2
CCOC(=O)c1ccc(NC(=O)N2CCN(c3ccccc3OC)CC2)cc1,22.2,0.9,10.7,0.9,0.9
S=c1[nH]nc(-c2ccco2)n1/N=C/c1ccc(Cl)cc1,-18.4,0.6,39.3,0.9,0.8
CCN=c1scc(C)n1/N=C/c1ccc(O)c(O)c1O,36.1,0.2,78.8*,0.2,0.2
Cc1ccc(CNc2ccc(O)cc2)cc1,-31.1,0.5,52.9*,0.5,0.7
CCOC(=O)C1=C(O)/C(=C/c2ccc(OCC(=O)O)c(OCC)c2)SC1=Nc1ccc(OC)cc1,10.9,0.5,47.0,1,1
CCOC(=O)c1cc2c(=O)n3ccccc3nc2n(CCOC)c1=NC(=O)c1ccncc1,-6.2,0.9,6.6,1.3,1.4
O=[N+]([O-])C1=CC=C2C(=NC3(CCCCC3)N2O)C1=NCCO,23.8,0.2,76.1*,0.2,0.3
Cc1nc2ccccc2n1C(=O)c1ccc(Cl)cc1[N+](=O)[O-],16.9,0.5,53.7*,0.9,0.9
Cn1c(O)c(/C=N/Nc2ccccc2)c(=O)n(C)c1=O,2.8,1,4.4,1.7,2.6*
Cc1c(N=Nc2c(-c3ccc([N+](=O)[O-])cc3)[nH]n(C(N)=S)c2=O)cccc1[N+](=O)[O-],5.5,0.5,53.5*,1,1
CCc1nc(SCc2ccc(Cl)cc2)n[nH]1,5.3,0.4,64.5*,1,1
SMILES,G6PDH CS,Diaph act CS,Diaphorase inh,PMI act,PMI act satM6P
COc1ccnc(Oc2ccccc2)c1C(N)=O,18.3,0.8,23.9,0.8,0.9
Cc1cc(C)n2c(SC/C(O)=C(\C#N)c3nc4ccccc4[nH]3)nnc2n1,21.9,0.5,52.7*,0.7,0.5
N=C(SC1CC(=O)N(c2ccc(F)cc2)C1=O)N1N=C(c2ccccc2)CC1c1ccccc1 (centres undefined),-0.9,1.2,-20.1,1,1.1
CC1=Nc2nc(N3CCCCC3)c(C#N)c3c4c(nc(c23)N1)N(c1ccc(C(C)C)cc1)C(=O)C4,12.5,0.2,80.9*,0.4,0.4
COc1cccc(NC(=S)NN=C2CCC(C(C)(C)C)CC2)c1 (centres undefined),3.1,1,3.8,1.5,2.1*
O=C1CC(N2CCSCC2)C(=O)N1c1cccc(Cl)c1 (centres undefined),5.7,1,4.3,1.1,1.1
CCN(CC)S(=O)(=O)c1cccc(C(=O)N/N=C/c2ccc(O)c(O)c2O)c1,9.7,0.2,80.1*,0.2,0.4
Cc1cc2nc3c(=O)n(C4CCCCC4)c(=O)[nH]c3nc2cc1N,30.3,0.4,59.6*,0.5,0.4
Cc1ccc(C)n1-c1ccc(N2CCOCC2)c(Br)c1,0.2,0.4,56.0*,1,1
O=C(O)c1ccc(Cl)c2c1C1C=CCC1C(c1ccccn1)N2 (centres undefined),13.4,0.4,55.7*,1.6,1.8
COc1ccc(CN2CCNC(=O)C2CC(=O)NCCCn2cccn2)c(OC)c1 (centres undefined),6.6,0.9,12.2,0.9,0.8
CC(C)=CCN1CCN(Cc2ccc(Sc3nncn3C)o2)CC1CCO (centres undefined),2.5,1,-3.4,1.1,1.1
O=C1C2C3C=CC(C3)C2C(=O)N1CNc1ccc(O)cc1 (centres undefined),42.2,0.4,64.2*,0.6,0.4
COc1ccc(/C=N/NC(=O)c2cc(O)c(O)c(O)c2)cc1Cn1cc([N+](=O)[O-])cn1,7.4,0.3,66.3*,0.3,0.8
CO/N=C/c1ccc(Oc2ccc([N+](=O)[O-])cc2[N+](=O)[O-])c(OC)c1,10.4,0.9,8.6,1,1
CCC(C)(C)C1CCC(=NNc2nc3ccccc3[nH]2)CC1 (centres undefined),2.4,1,4.3,1.7,2*
O=C1CCN(C(=O)Nc2cccc(Cl)c2)N1,11.4,0.9,6.0,1.2,1.5
CCN(Cc1ccncc1)Cc1c(O)ccc2ccccc12,28.0,0.4,64.3*,0.5,0.3
CN(Cc1nc(-c2cccs2)no1)CC1(N2CCOCC2)CCCCC1,12.7,0.3,73.7*,1,1.1
COc1cc(/C=N/Nc2cccc(C)c2)ccc1OC(=O)c1cccs1,-14.0,0.7,26.1,1.4,2.1*
COc1ccc(C=Nc2ccc3[nH]ncc3c2)c(O)c1,40.4,0.3,65.5*,0.5,0.4
COc1cccc(/C=N/Nc2ccc(C(=O)O)cc2)c1O,-4.2,0.9,9.6,1.6,1.6
COc1ccc(CNc2nc3ccccc3n2C)c(OC)c1,3.9,1.1,-9.0,1,1
CCOC(=O)N=Nc1c2ccccc2c2nc3no[nH]c3nc12,55.1*,0.8,20.1,1.1,0.6

# Bioassay records from PubChem.
